# According to ChEMBL document CHEMBL1255300, “Pharmacodynamics of the antibacterial effect and emergence of resistance to tomopenem, formerly RO4908463/CS-023, in an in vitro pharmacokinetic model of Staphylococcus aureus infection” (Antimicrob Agents Chemother, 2008):
# Legend:
# Format in all cases: functional
# Staphylococcus aureus [1] = test: T>MIC for 4-log drop in count in methicillin-sensitive Staphylococcus aureus 5956 in in vitro pharmacokinetic model after 24 hrs using 10^8 CFU/ml inoculum
# Method in brief: (§1)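 Dose-ranging: 7–13 simulated regimens per strain giving T>MIC of 0–100% (MIC from 10% MHB), at 106 or 10^8 CFU/ml as stated.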
# Staphylococcus aureus [2] = test: Antibacterial activity against methicillin-resistant Staphylococcus aureus 33922 infected in in vitro pharmacokinetic model assessed as reduction in viable count at 1500 mg, iv every 8 hrs measured after 48 hrs using 10^6 CFU/ml inoculum
# Staphylococcus aureus [3] = test: Antibacterial activity against methicillin-resistant Staphylococcus aureus 33815 infected in in vitro pharmacokinetic model assessed as reduction in viable count at 750 mg, iv every 8 hrs measured after 12 hrs using 10^8 CFU/ml inoculum
# Method in brief: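 PK model at 37°C in 10% MHB. […] A 0.5 McFarland suspension (1 ml) was added and the model run overnight to reach 10^8 CFU/ml before dosing. Counts were spiral-plated on nutrient agar with β-lactamase. Change in log CFU/ml was measured from time 0; at least triplicate.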
# Staphylococcus aureus [4] = test: T>MIC for 2-log drop in count in methicillin-resistant Staphylococcus aureus 33827 in in vitro pharmacokinetic model after 24 hrs using 10^6 CFU/ml inoculum
# Staphylococcus aureus [5] = test: AUBKC (0 to 24 hrs) in methicillin-resistant Staphylococcus aureus 33922 infected in in vitro pharmacokinetic model at 1500 mg, iv every 8 hrs using 10^6 CFU/ml inoculum
# Method in brief: (§2)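 Single-compartment dilutional in vitro PK model at 37°C in 10% Mueller-Hinton broth, stirred, flow 132 ml/h. […] Inoculum 10^6 CFU/ml added 45 min before dosing, or 10^8 CFU/ml run overnight. Viable counts with β-lactamase neutralisation. AUBKC by log-linear trapezoidal rule, at least triplicate.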
# Staphylococcus aureus [6] = test: Antibacterial activity against methicillin-resistant Staphylococcus aureus 33827 infected in in vitro pharmacokinetic model assessed as reduction in viable count at 1500 mg, iv every 8 hrs measured after 36 hrs using 10^6 CFU/ml inoculum
# Method in brief: (§3)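 Single-compartment dilutional in vitro PK model, 10% Mueller-Hinton broth, 37°C, stirred, dilution 132 ml/h. […] Inoculum 10^6 CFU/ml (added 45 min pre-dose) or 10^8 CFU/ml (run overnight). Viable counts by spiral plating, beta-lactamase neutralization, detection limit 10^2 CFU/ml. At least triplicate.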
# Staphylococcus aureus [7] = test: T>MIC for 2-log drop in count in methicillin-sensitive Staphylococcus aureus 5956 in in vitro pharmacokinetic model after 24 hrs using 10^6 CFU/ml inoculum
# Staphylococcus aureus [8] = test: Antibacterial activity against methicillin-resistant Staphylococcus aureus 33820 infected in in vitro pharmacokinetic model assessed as reduction in viable count at 1500 mg, iv every 8 hrs measured after 24 hrs using 10^6 CFU/ml inoculum
# Method in brief: (§4)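 Single-compartment dilutional in vitro PK model, 37°C, stirred, in 10% Mueller-Hinton broth. […] Inoculum 10^6 CFU/ml from a 24-h plate culture was added 45 min before dosing. Viable counts by spiral plating on nutrient agar with β-lactamase neutralization. Log change was taken from time 0; detection limit 10^2 CFU/ml; at least triplicate.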
# Staphylococcus aureus [9] = test: T>MIC for 4-log drop in count in methicillin-sensitive Staphylococcus aureus 5956 in in vitro pharmacokinetic model after 24 hrs using 10^6 CFU/ml inoculum; method in brief: as §1
# Staphylococcus aureus [10] = test: Antibacterial activity against methicillin-resistant Staphylococcus aureus 33829 infected in in vitro pharmacokinetic model assessed as reduction in viable count at 1500 mg, iv every 8 hrs measured after 24 hrs using 10^6 CFU/ml inoculum; method in brief: as §3
# Staphylococcus aureus [11] = test: Antibacterial activity against methicillin-resistant Staphylococcus aureus 33820 infected in in vitro pharmacokinetic model assessed as reduction in viable count at 750 mg, iv every 8 hrs measured after 36 hrs using 10^6 CFU/ml inoculum; method in brief: as §4
# Staphylococcus aureus [12] = test: T>MIC in methicillin-sensitive Staphylococcus aureus 5956 infected in vitro pharmacokinetic model at 750 mg, iv every 8 hrs
# Staphylococcus aureus [13] = test: T>MIC for 4-log drop in count in methicillin-resistant Staphylococcus aureus 33815 in in vitro pharmacokinetic model after 24 hrs using 10^6 CFU/ml inoculum
# Staphylococcus aureus [14] = test: Antibacterial activity against methicillin-resistant Staphylococcus aureus 33815 by 10% MH broth method
# Method in brief: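 Broth dilution MIC per CLSI but in 10% Mueller-Hinton broth, using nondoubling dilutions.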
# Staphylococcus aureus [15] = test: AUBKC (0 to 48 hrs) in methicillin-resistant Staphylococcus aureus 33922 infected in in vitro pharmacokinetic model at 1500 mg, iv every 8 hrs using 10^8 CFU/ml inoculum; method in brief: as §2
# Staphylococcus aureus [16] = test: T>MIC for static effect in methicillin-sensitive Staphylococcus aureus 5956 in in vitro pharmacokinetic model after 24 hrs using 10^6 CFU/ml inoculum
# Staphylococcus aureus [17] = test: AUBKC (0 to 48 hrs) in methicillin-resistant Staphylococcus aureus 33827 infected in in vitro pharmacokinetic model at 1500 mg, iv every 8 hrs using 10^8 CFU/ml inoculum; method in brief: as §2
# Staphylococcus aureus [18] = test: Antibacterial activity against methicillin-resistant Staphylococcus aureus 33827 by broth dilution method
# Method in brief: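 Standard CLSI broth dilution MIC.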
# Staphylococcus aureus [19] = test: AUBKC (0 to 24 hrs) in methicillin-sensitive Staphylococcus aureus 5956 infected in in vitro pharmacokinetic model at 1500 mg, iv every 8 hrs using 10^6 CFU/ml inoculum
# Staphylococcus aureus [20] = test: Antibacterial activity against methicillin-resistant Staphylococcus aureus 33921 infected in in vitro pharmacokinetic model assessed as time required to 99.9% killing at 750 mg, iv every 8 hrs using 10^6 CFU/ml inoculum
# Staphylococcus aureus [21] = test: T>MIC for 3-log drop in count in methicillin-resistant Staphylococcus aureus 33827 in in vitro pharmacokinetic model after 24 hrs using 10^8 CFU/ml inoculum
# Staphylococcus aureus [22] = test: Antibacterial activity against methicillin-sensitive Staphylococcus aureus
# Staphylococcus aureus [23] = test: Antibacterial activity against methicillin-resistant Staphylococcus aureus 33922 infected in in vitro pharmacokinetic model assessed as reduction in viable count at 750 mg, iv every 8 hrs measured after 24 hrs using 10^8 CFU/ml inoculum
# Staphylococcus aureus [24] = test: Antibacterial activity against methicillin-resistant Staphylococcus aureus 33827 infected in in vitro pharmacokinetic model assessed as reduction in viable count at 1500 mg, iv every 8 hrs measured after 48 hrs using 10^6 CFU/ml inoculum; method in brief: as §3
# Staphylococcus aureus [25] = test: T>MIC in methicillin-sensitive Staphylococcus aureus 5956 infected in vitro pharmacokinetic model at 1500 mg, iv every 8 hrs
# Staphylococcus aureus [26] = test: Antibacterial activity against methicillin-resistant Staphylococcus aureus 33827 infected in in vitro pharmacokinetic model assessed as reduction in viable count at 750 mg, iv every 8 hrs measured after 36 hrs using 10^6 CFU/ml inoculum; method in brief: as §3
# Staphylococcus aureus [27] = test: Antibacterial activity against methicillin-resistant Staphylococcus aureus 33820 infected in in vitro pharmacokinetic model assessed as reduction in viable count at 750 mg, iv every 8 hrs measured after 24 hrs using 10^6 CFU/ml inoculum; method in brief: as §4
smiles,measurement,setting,value
C[C@@H](O)[C@H]1C(=O)N2C(C(=O)O)=C(S[C@H]3C[C@@H](C(=O)N4CC[C@H](NC(=O)CNC(=N)N)C4)N(C)C3)[C@H](C)[C@H]12 [TOMOPENEM],fT>MIC,Staphylococcus aureus [1],20.1%
same,log10CFU/ml,Staphylococcus aureus [2],4.2
same,log10CFU/ml,Staphylococcus aureus [3],1.7
same,fT>MIC,Staphylococcus aureus [4],31.2%
same,AUBC,Staphylococcus aureus [5],16.9 log10CFU/ml.hr
same,log10CFU/ml,Staphylococcus aureus [6],4
same,fT>MIC,Staphylococcus aureus [7],8.7%
same,log10CFU/ml,Staphylococcus aureus [8],4.2
same,fT>MIC,Staphylococcus aureus [9],12.8%
same,log10CFU/ml,Staphylococcus aureus [10],4.2
same,log10CFU/ml,Staphylococcus aureus [11],4.2
same,fT>MIC,Staphylococcus aureus [12],100%
same,fT>MIC,Staphylococcus aureus [13],29.6%
same,MIC,Staphylococcus aureus [14],6 µg/mL
same,AUBC,Staphylococcus aureus [15],124.7 log10CFU/ml.hr
same,fT>MIC,Staphylococcus aureus [16],6%
same,AUBC,Staphylococcus aureus [17],93.5 log10CFU/ml.hr
same,MIC,Staphylococcus aureus [18],2 µg/mL
same,AUBC,Staphylococcus aureus [19],22.7 log10CFU/ml.hr
same,Time,Staphylococcus aureus [20],12 h
same,fT>MIC,Staphylococcus aureus [21],59.3%
same,MIC50,Staphylococcus aureus [22],0.12 µg/mL
same,MIC90,Staphylococcus aureus [22],0.12 µg/mL
same,log10CFU/ml,Staphylococcus aureus [23],5
same,log10CFU/ml,Staphylococcus aureus [24],3.6
same,fT>MIC,Staphylococcus aureus [25],100%
same,log10CFU/ml,Staphylococcus aureus [26],3.7
same,log10CFU/ml,Staphylococcus aureus [27],4.2
